This is an account of results in ChEMBL document CHEMBL1156936, “2,3-Diamino acid modifying 3S-tetrahydroisoquinoline-3-carboxylic acids: leading to a class of novel agents with highly unfolded conformation, selective in vitro anti-platelet aggregation and potent in vivo anti-thrombotic activity” (Bioorg Med Chem, 2010).

Assay [1] relates to Rattus norvegicus. Put plainly: Antithrombotic activity in Wistar rat assessed as reduction of thrombus weight at 15 umol/kg, iv. The assay is classed as functional. In outline: (§1)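 Male Wistar rats (250–300 g) with an arteriovenous shunt: a polyethylene tube holding a thread joins the right carotid artery to the left jugular vein. Heparin sodium is injected through the tube, then vehicle (NS) or drug dissolved in NS and kept on ice. Blood flows for 15 min, and the wet thrombus on the thread is weighed. Analysis by ANOVA.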

The subject of assay [2] is Rattus norvegicus. Put plainly: Antithrombotic activity in Wistar rat assessed as reduction of thrombus weight at 30 nmol/kg, po. The assay is classed as functional. In outline:
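Drug in NS (or NS alone, 0.6 ml) is given orally to male Wistar rats (250–300 g), then pentobarbital sodium 80.0 mg/kg ip. Thirty min later the right carotid artery and left jugular vein are exposed and joined by a heparinized thread-containing shunt. Blood flows for 15 min, and the wet thrombus is weighed. n=12; analysis by ANOVA.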

Assay [3] has as its system Rattus norvegicus. Put plainly: Antithrombotic activity in Wistar rat assessed as reduction of thrombus weight at 30 nmol/kg, iv. The assay is classed as functional. In outline: as §1
Assay [4] has as its system Rattus norvegicus. Put plainly: Antithrombotic activity in Wistar rat assessed as reduction of thrombus weight at 3 nmol/kg, iv. The assay is classed as functional. In outline: as §1
Assay [5] relates to Platelet. The assay is described as follows: Inhibition of adenosine diphosphate-induced pig platelet aggregation measured for 5 mins. Format: functional, cell-based. Conditions: Sus scrofa.
Assay [6] has as its system Platelet. The assay is described as follows: Inhibition of platelet activating factor-induced pig platelet aggregation measured for 5 mins. Conditions: Sus scrofa. Format: functional, cell-based.
The subject of assay [7] is Platelet. Put plainly: Inhibition of arachidonic acid-induced pig platelet aggregation measured for 5 mins. The note with it: Sus scrofa. Format: functional, cell-based.
In assay [8] the test system is Platelet. Put plainly: Inhibition of thrombin-induced pig platelet aggregation measured for 5 mins. The note with it: Sus scrofa. Format: functional, cell-based. Summed up: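 Pig blood spun at 1000g for 10 min to give PRP and at 1500g for 10 min to give PPP. Platelets adjusted to 2×10⁸/ml with autologous PPP, and 0.5 ml is pre-mixed with NS or drug at six tenfold-spaced final concentrations. After baseline the agonist is added (thrombin final 0.1 U/ml). Optical aggregation is read at 37 °C for 5 min. Peak height is taken as maximal aggregation, and % inhibition is calculated against NS. Run in sextuplicate; IC50 from the concentration–inhibition curve.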

For assay [9], the system named is Rattus norvegicus. The assay is described as follows: Antithrombotic activity in iv dosed Wistar rat assessed as reduction of thrombus weight. Format: functional, organism-based. In outline:
as §1

Assay [10] concerns Rattus norvegicus. Put plainly: Antithrombotic activity in Wistar rat assessed as reduction of thrombus weight at 0.3 nmol/kg, iv. Format: functional. In outline: as §1
For assay [11], the system named is Rattus norvegicus. The assay is described as follows: Antithrombotic activity in Wistar rat assessed as reduction of thrombus weight at 0.03 nmol/kg, iv. Format: functional. Summed up: as §1
For assay [12], the system named is Rattus norvegicus. Put plainly: Antithrombotic activity in Wistar rat assessed as reduction of thrombus weight at 165 umol/kg, iv. Format: functional. In outline:
as §1

Square brackets hold non-standard residues; d marks the D form. Peptide text beside a SMILES is read from it. Tic = O=C(O)[C@@H]1Cc2ccccc2CN1

As for `O=C(O)[C@@H]1Cc2ccccc2CN1`, in the assay with Rattus norvegicus [1], the Activity amounted to 21.52 mg.

In the case of `C[C@H](N)C(=O)N1Cc2ccccc2C[C@H]1C(=O)N[C@@H](C)C(=O)O`, the Activity in the assay with Rattus norvegicus [2] was 18.89 mg; with Rattus norvegicus [3], 17.12 mg; with Rattus norvegicus [4], 23.35 mg; in the assay with Rattus norvegicus [9] it was “Dose-dependent effect”; with Rattus norvegicus [10], 29.77 mg. Besides, the IC50 in the assay on Platelet [5] was determined as 2.36 nM; with Platelet [6] it was 5.6 nM; in the assay on Platelet [7] it was 8.73 nM; with Platelet [8], 9.48 nM.

Regarding `N=C(N)NCCC[C@H](NC(=O)[C@@H]1Cc2ccccc2CN1C(=O)[C@@H](N)CCCNC(=N)N)C(=O)O` (H-Arg-[Tic]-Arg-OH), the Activity with Rattus norvegicus [2] was 15.15 mg; in the assay with Rattus norvegicus [3] it was 10.61 mg; in the assay with Rattus norvegicus [4] it was 16.29 mg; with Rattus norvegicus [9], “Dose-dependent effect”; in the assay with Rattus norvegicus [11], 19.71 mg. Moreover, the IC50 in the assay with Platelet [5] was determined as 3.15 nM; with Platelet [6] it was 6.07 nM; in the assay on Platelet [7], 9.17 nM; in the assay on Platelet [8] it was 9.87 nM.

With `NC(=O)C[C@H](NC(=O)[C@@H]1Cc2ccccc2CN1C(=O)[C@@H](N)CC(N)=O)C(=O)O` (H-Asn-[Tic]-Asn-OH), the results for the Activity with Rattus norvegicus [2] and with Rattus norvegicus [3] were 16.88 mg and 17.95 mg, respectively. Besides, the IC50 worked out at 3.07 nM in the assay with Platelet [5], 5.39 nM with Platelet [6], 8.28 nM with Platelet [7] and 8.43 nM in the assay with Platelet [8].

For the molecule `N[C@@H](CC(=O)O)C(=O)N1Cc2ccccc2C[C@H]1C(=O)N[C@@H](CC(=O)O)C(=O)O` (H-Asp-[Tic]-Asp-OH), the Activity with Rattus norvegicus [3] is 20.49 mg. The IC50 with Platelet [5] was 3.48 nM; in the assay with Platelet [6], 4.37 nM; in the assay with Platelet [7], 9.55 nM; with Platelet [8], 11.1 nM.

For `N[C@@H](CS)C(=O)N1Cc2ccccc2C[C@H]1C(=O)N[C@@H](CS)C(=O)O` (H-Cys-[Tic]-Cys-OH), the Activity with Rattus norvegicus [3] was 19.35 mg. For the same molecule, the IC50 with Platelet [5] came to 3.26 nM; in the assay on Platelet [6], 6.32 nM; in the assay with Platelet [7] it was 8.18 nM; in the assay on Platelet [8], 9.64 nM.

On to `NC(=O)CC[C@H](NC(=O)[C@@H]1Cc2ccccc2CN1C(=O)[C@@H](N)CCC(N)=O)C(=O)O` (H-Gln-[Tic]-Gln-OH), for which the Activity stood at 18.23 mg in the assay with Rattus norvegicus [2] and 18.13 mg with Rattus norvegicus [3]. In addition, the concentration for half-maximal inhibition (IC50) in the assay with Platelet [5] turned out to be 2.55 nM; in the assay with Platelet [6], 5.72 nM; with Platelet [7] it was 8.37 nM; in the assay on Platelet [8], 9.13 nM.

Turning to `N[C@@H](CCC(=O)O)C(=O)N1Cc2ccccc2C[C@H]1C(=O)N[C@@H](CCC(=O)O)C(=O)O` (H-Glu-[Tic]-Glu-OH), in the assay on Rattus norvegicus [3], the Activity turned out to be 18.95 mg. Besides, the IC50 in the assay on Platelet [5] came out at 2.19 nM; with Platelet [6], 4.19 nM; with Platelet [7], 9.86 nM; in the assay with Platelet [8] it was 10.3 nM.

Take `NCC(=O)N1Cc2ccccc2C[C@H]1C(=O)NCC(=O)O` (H-Gly-[Tic]-Gly-OH): the Activity in the assay on Rattus norvegicus [3] is 25.2 mg. Besides, the IC50 was 2.44 nM with Platelet [5], 5.15 nM with Platelet [6], 7.95 nM with Platelet [7] and 10.6 nM in the assay on Platelet [8].

Regarding `N[C@@H](Cc1c[nH]cn1)C(=O)N1Cc2ccccc2C[C@H]1C(=O)N[C@@H](Cc1cnc[nH]1)C(=O)O` (H-His-[Tic]-His-OH), the Activity in the assay on Rattus norvegicus [3] was determined as 20.91 mg. The IC50 in the assay with Platelet [5] is 2.84 nM; in the assay with Platelet [6], 5.57 nM; with Platelet [7], 9.38 nM; with Platelet [8], 10 nM.

Regarding `CC[C@H](C)[C@H](N)C(=O)N1Cc2ccccc2C[C@H]1C(=O)N[C@H](C(=O)O)[C@@H](C)CC` (H-Ile-[Tic]-Ile-OH), the Activity in the assay on Rattus norvegicus [3] is reported as 24.3 mg. In addition, the IC50 with Platelet [5] is 2.89 nM; in the assay on Platelet [6], 5.64 nM; in the assay with Platelet [7] it was 8.92 nM; with Platelet [8], 11.3 nM.

As to `CC(C)C[C@H](NC(=O)[C@@H]1Cc2ccccc2CN1C(=O)[C@@H](N)CC(C)C)C(=O)O` (H-Leu-[Tic]-Leu-OH), in the assay on Rattus norvegicus [3], the Activity amounted to 19.53 mg. The IC50 turned out to be 2.57 nM with Platelet [5], 5.03 nM in the assay with Platelet [6], 8.17 nM with Platelet [7] and 10 nM with Platelet [8].

As for `NCCCC[C@H](NC(=O)[C@@H]1Cc2ccccc2CN1C(=O)[C@@H](N)CCCCN)C(=O)O` (H-Lys-[Tic]-Lys-OH), the Activity came out at 19.72 mg in the assay on Rattus norvegicus [2] and 18.65 mg with Rattus norvegicus [3]. Further, the IC50 in the assay on Platelet [5] turned out to be 3.73 nM; in the assay with Platelet [6] it was 5.67 nM; in the assay on Platelet [7], 9.64 nM; in the assay on Platelet [8], 8.98 nM.

Take `CSCC[C@H](NC(=O)[C@@H]1Cc2ccccc2CN1C(=O)[C@@H](N)CCSC)C(=O)O` (H-Met-[Tic]-Met-OH): the Activity in the assay on Rattus norvegicus [3] came to 19.36 mg. Also, the IC50 in the assay with Platelet [5] turned out to be 3.42 nM; with Platelet [6] it was 4.91 nM; in the assay on Platelet [7], 8.19 nM; in the assay on Platelet [8] it was 9.99 nM.

`N[C@@H](Cc1ccccc1)C(=O)N1Cc2ccccc2C[C@H]1C(=O)N[C@@H](Cc1ccccc1)C(=O)O` (H-Phe-[Tic]-Phe-OH): the Activity in the assay with Rattus norvegicus [3] is given as 22.51 mg. The IC50 in the assay on Platelet [5] was 2.23 nM; with Platelet [6], 4.92 nM; in the assay on Platelet [7], 7.84 nM; in the assay on Platelet [8], 8.87 nM.

For `N[C@@H](CO)C(=O)N1Cc2ccccc2C[C@H]1C(=O)N[C@@H](CO)C(=O)O` (H-Ser-[Tic]-Ser-OH), the Activity with Rattus norvegicus [3] stood at 20.97 mg. Also, the IC50 was 2.17 nM in the assay with Platelet [5], 5.36 nM in the assay with Platelet [6], 7.99 nM in the assay on Platelet [7] and 10.2 nM in the assay with Platelet [8].

Regarding `C[C@@H](O)[C@H](N)C(=O)N1Cc2ccccc2C[C@H]1C(=O)N[C@H](C(=O)O)[C@@H](C)O` (H-Thr-[Tic]-Thr-OH), the Activity was 17.53 mg in the assay with Rattus norvegicus [2]; 14.32 mg in the assay with Rattus norvegicus [3]; 20.95 mg in the assay on Rattus norvegicus [4]; “Dose-dependent effect” with Rattus norvegicus [9]; 28.63 mg in the assay with Rattus norvegicus [10]. Also, the IC50 in the assay with Platelet [5] came out at 2.89 nM; with Platelet [6], 4.14 nM; in the assay on Platelet [7] it was 10 nM; in the assay on Platelet [8], 10.8 nM.

As to `N[C@@H](Cc1ccc(O)cc1)C(=O)N1Cc2ccccc2C[C@H]1C(=O)N[C@@H](Cc1ccc(O)cc1)C(=O)O` (H-Tyr-[Tic]-Tyr-OH), the Activity with Rattus norvegicus [3] is reported as 18.79 mg. Also, the IC50 stood at 2.58 nM in the assay with Platelet [5], 4.52 nM in the assay on Platelet [6], 8.83 nM in the assay with Platelet [7] and 9.84 nM in the assay with Platelet [8].

In the case of `CC(C)[C@H](N)C(=O)N1Cc2ccccc2C[C@H]1C(=O)N[C@H](C(=O)O)C(C)C` (H-Val-[Tic]-Val-OH), the Activity in the assay on Rattus norvegicus [3] is on record as 19.42 mg. Also, the IC50 was 2.57 nM with Platelet [5], 5.87 nM in the assay with Platelet [6], 9.08 nM with Platelet [7] and 9.25 nM with Platelet [8].

As for `CC(=O)Oc1ccccc1C(=O)O` [ASPIRIN], in the assay with Rattus norvegicus [12], the Activity is 13.22 mg.

The term IC50 denotes the concentration that inhibits the measured activity by half. A low value points to higher potency.
